Source: PMC3899495 (Clinical Pharmacokinetics, 2013)
Where two headings read alike, the source gives them in different places.

How the values were obtained:
[1] = varying degrees of impaired hepatic function; cited from earlier work
[2] = cited from earlier work
[3] = Tolerability after single dose; assay type: in vivo, human; settings: single 0.4 U/kg s.c. dose(s)
Procedure, shortened: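 Adults 18–85 y, BMI ≤40 kg/m2, in five renal-function groups. 0.4 U/kg s.c. into thigh: non-ESRD once; ESRD twice, post-hemodialysis and ~13 h pre-hemodialysis. In-house ≥48 h; follow-up 7–21 days after last dose. Also physical exam, biochemistry, hematology, urinalysis. AEs graded for severity and relationship; severe hypoglycemia = requiring assistance (ADA). Blood glucose sampled to 68 h (ESRD) or 120 h.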

[4] = assay type: in vivo, human; settings: single 0.4 U/kg s.c., geometric mean (CV %), n = 6; for AUC0–∞ / C max: serum, ELISA
Procedure, shortened: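 Subjects grouped by screening Cockcroft–Gault creatinine clearance. Non-dialysis subjects received one 0.4 U/kg subcutaneous dose (100 U/mL) into a lifted thigh skin fold at 0800 hours. Serum was sampled pre-dose through 120 h. Concentrations were measured by validated sandwich ELISA (mouse anti-human-insulin monoclonal capture, biotinylated mouse monoclonal detection; serum LLOQ 20 pM). Parameters came from individual concentration–time curves; CL/F = dose/AUC0–∞.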

[5] = cited from earlier work; remark: listed apart in the source
[6] = mild renal impairment (CLCR 50–80 mL/min)
[7] = moderate renal impairment (CLCR 30–49 mL/min)
[8] = normal renal function (CLCR >80 mL/min)
[9] = severe renal impairment (CLCR <30 mL/min)

## Insulin degludec
[1]
  effect of impaired hepatic function on ultra-long pharmacokinetic properties: preserved
[2]
  within-subject variability in glucose-lowering effect (AUC values) compared with insulin glargine: four-times lower
[3]; 32 subjects exposed
  severe adverse events: None
[3]; all subjects
  severe hypoglycemic episodes: No severe hypoglycemic episodes
[4]; [6]
  CL/F (apparent clearance, dose/AUC0–∞): 19.1 (31) mL/h/kg
  AUC0–∞: 126,096 (49) pmol·h/L
  C max: 3,502 (30) pmol/L
[4]; [7]
  CL/F (apparent clearance, dose/AUC0–∞): 20.5 (39) mL/h/kg
  AUC0–∞: 117,646 (32) pmol·h/L
  C max: 3,237 (39) pmol/L
[4]; [8]
  CL/F (apparent clearance, dose/AUC0–∞): 22.0 (32) mL/h/kg
  AUC0–∞: 109,472 (26) pmol·h/L
  C max: 3,085 (28) pmol/L
[4]; [9]
  CL/F (apparent clearance, dose/AUC0–∞): 18.9 (24) mL/h/kg
  AUC0–∞: 127,268 (28) pmol·h/L
  C max: 3,918 (28) pmol/L

## insulin aspart
[5]
  effect of impaired renal function on pharmacokinetics: reportedly unaffected

## insulin detemir
[5]
  effect of impaired renal function on pharmacokinetics: reportedly unaffected

## insulin lispro
[5]; patients with diabetes
  effect of impaired renal function on pharmacokinetics: affect the pharmacokinetics

## regular human insulin
[5]; patients with diabetes
  effect of impaired renal function on pharmacokinetics: affect the pharmacokinetics
